Reference: ChEMBL document CHEMBL1145905, “Design and synthesis of novel dimeric morphinan ligands for kappa and micro opioid receptors” (J Med Chem, 2003)
Active and inactive are the calls of the source. The calls are words filed in the database; no cut-off is given here.

Tests used:
Mu-type opioid receptor [1] = target: T1, Mu-type opioid receptor (Homo sapiens, UniProt P35372); experiment: Inhibitory activity against Opioid receptor mu 1 in chinese Hamster Ovary (CHO) cells membranes was determined using [3H]-DAMGO radioligand; format: cell-based
[2] = target: Opioid receptors; mu & kappa (Homo sapiens) (UniProt P41145+P35372); experiment: Selective inhibitory activity was determined against kappa & mu opioid receptor in chinese Hamster Ovary (CHO) cell membranes
[3] = target: T2, Kappa-type opioid receptor (Homo sapiens, UniProt P41145); experiment: Inhibitory activity against Opioid receptor kappa 1 in chinese Hamster Ovary (CHO) cell membranes was determined using [3H]U-69593 radioligand
[4] = target: T2, Kappa-type opioid receptor; experiment: Inhibitory activity in stimulating [35S]-GTP-gamma S binding mediated by the Opioid receptor kappa 1 in chinese Hamster Ovary (CHO) cell membranes was determined; format: functional
[5] = target: Delta-type opioid receptor (Homo sapiens, UniProt P41143); experiment: Inhibitory activity against Opioid receptor delta 1 in chinese Hamster Ovary (CHO) cell membranes was determined using [3H]naltrindole radioligand
Mu-type opioid receptor [6] = target: T1, Mu-type opioid receptor; experiment: Inhibitory activity was determined in stimulating [35S]-GTP-gamma S binding mediated by the Opioid receptor mu 1 in chinese Hamster Ovary (CHO)membranes
Mu-type opioid receptor [7] = target: T1, Mu-type opioid receptor; experiment: Maximal percent inhibitory activity was determined in stimulating [35S]-GTP-gamma S binding mediated by the Opioid receptor mu 1 in chinese Hamster Ovary (CHO) cell membranes
In short: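 Antagonist mode: human μ-CHO membranes (7.5 μg protein) with 200 nM DAMGO plus varying compound concentrations, 3 μM GDP, […] [35S]GTPγS, 60 min at 30 °C, pH 7.4 buffer with Mg2+/NaCl/EGTA; filtration, counting.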

[8] = target: T2, Kappa-type opioid receptor; experiment: Percent maximal stimulation in [35S]-GTP-gamma S binding assay mediated by the Opioid receptor kappa 1 in chinese Hamster Ovary (CHO)membranes; format: functional
Mu-type opioid receptor [9] = target: T1, Mu-type opioid receptor; experiment: Percent maximal stimulation in [35S]-GTP-gamma S binding assay mediated by the Opioid receptor mu 1 in chinese Hamster Ovary (CHO)membranes
[10] = target: Opioid receptors; delta & kappa (Homo sapiens) (UniProt P41145+P41143); experiment: Selective inhibitory activity was determined against kappa & delta opioid receptor in chinese Hamster Ovary (CHO) cell membranes
Mu-type opioid receptor [11] = target: T1, Mu-type opioid receptor
[12] = target: T2, Kappa-type opioid receptor; experiment: Maximal percent inhibitory activity in stimulating [35S]-GTP-gamma S binding mediated by the Opioid receptor kappa 1 in chinese Hamster Ovary (CHO) cell membranes; No Effect; format: functional
In short: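 Antagonist mode: human κ-CHO membranes (15 μg protein) with 100 nM U50,488 plus varying compound concentrations, 3 μM GDP, […] [35S]GTPγS, 60 min at 30 °C, pH 7.4 buffer with Mg2+/NaCl/EGTA; filtration, counting.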

[13] = target: T2, Kappa-type opioid receptor; experiment: Inhibitory activity in stimulating [35S]-GTP-gamma S binding mediated by the Opioid receptor kappa 1 in chinese Hamster Ovary (CHO) cell membranes; format: functional
In short: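 Antagonist mode: membranes of CHO cells stably expressing human κ receptor (15 µg protein/tube) incubated with varying compound concentrations plus 100 nM U50,488, 60 min at 30 °C, in Tris/MgCl2/NaCl/EGTA buffer pH 7.4 with 3 µM GDP and [35S]GTPγS. Filtration, scintillation counting. Nonspecific binding with 10 µM GTPγS.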

Delta-type opioid receptor, sequence (P41143 whole entry): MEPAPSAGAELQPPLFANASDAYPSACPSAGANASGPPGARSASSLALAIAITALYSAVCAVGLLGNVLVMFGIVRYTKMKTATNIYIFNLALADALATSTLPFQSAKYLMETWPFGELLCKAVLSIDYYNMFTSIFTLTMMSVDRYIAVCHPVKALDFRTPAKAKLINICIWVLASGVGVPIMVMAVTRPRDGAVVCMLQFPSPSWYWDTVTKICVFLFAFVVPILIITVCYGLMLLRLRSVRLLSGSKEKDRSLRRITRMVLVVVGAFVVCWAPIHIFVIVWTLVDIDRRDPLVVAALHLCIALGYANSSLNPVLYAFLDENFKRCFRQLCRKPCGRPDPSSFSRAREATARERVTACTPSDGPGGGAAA
Opioid receptors; delta & kappa (Homo sapiens), sequence (P41143 whole entry, looked up): as the sequence (P41143 whole entry) above
Opioid receptors; delta & kappa (Homo sapiens), sequence (P41145 whole entry, looked up): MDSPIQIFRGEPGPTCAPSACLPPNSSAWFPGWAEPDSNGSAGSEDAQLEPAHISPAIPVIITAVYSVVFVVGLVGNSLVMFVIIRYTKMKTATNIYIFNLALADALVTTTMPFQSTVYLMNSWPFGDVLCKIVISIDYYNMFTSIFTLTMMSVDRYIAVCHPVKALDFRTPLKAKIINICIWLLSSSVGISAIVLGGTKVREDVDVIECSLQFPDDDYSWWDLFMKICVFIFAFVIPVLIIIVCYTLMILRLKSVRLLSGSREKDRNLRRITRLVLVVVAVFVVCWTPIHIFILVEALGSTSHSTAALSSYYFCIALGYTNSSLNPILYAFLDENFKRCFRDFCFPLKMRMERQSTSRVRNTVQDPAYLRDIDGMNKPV
T2 sequence (P41145 whole entry): as the sequence (P41145 whole entry, looked up) above
T1 sequence (P35372 whole entry): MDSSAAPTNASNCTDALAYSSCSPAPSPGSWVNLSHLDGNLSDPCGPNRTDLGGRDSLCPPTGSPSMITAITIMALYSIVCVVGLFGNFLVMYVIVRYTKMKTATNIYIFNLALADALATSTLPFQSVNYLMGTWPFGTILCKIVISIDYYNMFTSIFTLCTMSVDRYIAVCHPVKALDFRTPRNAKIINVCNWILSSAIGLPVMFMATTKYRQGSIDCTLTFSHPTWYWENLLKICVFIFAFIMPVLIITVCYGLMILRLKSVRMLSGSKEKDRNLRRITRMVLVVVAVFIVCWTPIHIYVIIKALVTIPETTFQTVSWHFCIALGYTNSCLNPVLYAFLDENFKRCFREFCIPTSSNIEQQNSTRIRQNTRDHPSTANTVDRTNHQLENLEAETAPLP
Opioid receptors; mu & kappa (Homo sapiens), sequence (P35372 whole entry, looked up): as the sequence (P35372 whole entry) above
Opioid receptors; mu & kappa (Homo sapiens), sequence (P41145 whole entry, looked up): as the sequence (P41145 whole entry, looked up) above

O=C(CCC(=O)Oc1ccc2c(c1)[C@@]13CCCC[C@H]1[C@@H](C2)N(CC1CC1)CC3)Oc1ccc2c(c1)[C@@]13CCCC[C@H]1[C@@H](C2)N(CC1CC1)CC3
Ki (Mu-type opioid receptor [1]): 0.14 nM
Selectivity [2]: 1
Ki [3]: 0.1 nM
EC50 [4]: 3.3 nM
Ki [5]: 3.8 nM
IC50 (Mu-type opioid receptor [6]): 1.8 nM
Imax (Mu-type opioid receptor [7]): 60%
Emax [8]: 70%
Emax (Mu-type opioid receptor [9]): 10%
Selectivity [10]: 40

CN1CC[C@]23CCCC[C@H]2[C@H]1Cc1ccc(O)cc13 [LEVORPHANOL]
Ki [3]: 2.3 nM

Oc1ccc2c(c1)[C@@]13CCCC[C@H]1[C@@H](C2)N(CC1CCC1)CC3 [BUTORPHAN]
Ki [3]: 0.079 nM
EC50 [4]: 1.3 nM

Oc1ccc2c(c1)[C@@]13CCCC[C@H]1[C@@H](C2)N(CCCCCCN1CC[C@]24CCCC[C@H]2[C@H]1Cc1ccc(O)cc14)CC3
Ki (Mu-type opioid receptor [1]): 52 nM
Selectivity [2]: 1
Ki [3]: 50 nM
Ki [5]: 370 nM
Selectivity [10]: 7

O=C(Oc1ccc2c(c1)[C@@]13CCCC[C@H]1[C@@H](C2)N(CC1CCC1)CC3)[C@H]1C[C@H]1C(=O)Oc1ccc2c(c1)[C@@]13CCCC[C@H]1[C@@H](C2)N(CC1CCC1)CC3
Ki (Mu-type opioid receptor [1]): 0.28 nM
Selectivity [2]: 2
Ki [3]: 0.17 nM
Ki [5]: 16 nM
Selectivity [10]: 90

COC(=O)CCCCCCCCC(=O)Oc1ccc2c(c1)[C@@]13CCCC[C@H]1[C@@H](C2)N(CC1CCC1)CC3
Ki (Mu-type opioid receptor [1]): 0.23 nM
Selectivity [2]: 3
Ki [3]: 0.07 nM
EC50 [4]: 5.7 nM
Ki [5]: 44 nM
IC50 (Mu-type opioid receptor [6]): 130 nM
Imax (Mu-type opioid receptor [7]): 50%
Emax [8]: 90%
Emax (Mu-type opioid receptor [9]): 60%
Selectivity [10]: 630
EC50 (Mu-type opioid receptor [11]): 8 nM
NT [12]: inactive

O=C(Oc1ccc2c(c1)[C@@]13CCCC[C@H]1[C@@H](C2)N(CC1CCC1)CC3)c1cccc(C(=O)Oc2ccc3c(c2)[C@@]24CCCC[C@H]2[C@@H](C3)N(CC2CCC2)CC4)c1
Ki (Mu-type opioid receptor [1]): 3.3 nM
Selectivity [2]: 1
Ki [3]: 3.4 nM
Ki [5]: 920 nM
Selectivity [10]: 270

O=C(CCCCCCCCCCC(=O)Oc1ccc2c(c1)[C@@]13CCCC[C@H]1[C@@H](C2)N(CC1CCC1)CC3)Oc1ccc2c(c1)[C@@]13CCCC[C@H]1[C@@H](C2)N(CC1CCC1)CC3
Ki (Mu-type opioid receptor [1]): 1.8 nM
Selectivity [2]: 2
Ki [3]: 1.1 nM
EC50 [4]: 8.1 nM
Ki [5]: 82 nM
IC50 (Mu-type opioid receptor [6]): 100 nM
Imax (Mu-type opioid receptor [7]): 60%
Emax [8]: 90%
Emax (Mu-type opioid receptor [9]): 14%
Selectivity [10]: 75
NE [12]: inactive

Oc1ccc2c(c1)[C@@]13CCCC[C@H]1[C@@H](C2)N(CC1CC1)CC3
Imax (Mu-type opioid receptor [7]): 50%

O=C(CCCC(=O)Oc1ccc2c(c1)[C@@]13CCCC[C@H]1[C@@H](C2)N(CC1CCC1)CC3)Oc1ccc2c(c1)[C@@]13CCCC[C@H]1[C@@H](C2)N(CC1CCC1)CC3
Ki (Mu-type opioid receptor [1]): 3.3 nM
Selectivity [2]: 3
Ki [3]: 1.2 nM
Ki [5]: 80 nM
Selectivity [10]: 70

c1cc2c(cc1OCCCCOc1ccc3c(c1)[C@@]14CCCC[C@H]1[C@@H](C3)N(CC1CCC1)CC4)[C@@]13CCCC[C@H]1[C@@H](C2)N(CC1CCC1)CC3
Ki (Mu-type opioid receptor [1]): 29 nM
Selectivity [2]: 2
Ki [3]: 18 nM
Ki [5]: 730 nM
Selectivity [10]: 40

Oc1ccc2c(c1)[C@@]13CCCC[C@H]1[C@@H](C2)N(CCCN1CC[C@]24CCCC[C@H]2[C@H]1Cc1ccc(O)cc14)CC3
Ki (Mu-type opioid receptor [1]): 48 nM
Selectivity [2]: 2
Ki [3]: 24 nM
Ki [5]: 600 nM
Selectivity [10]: 25

O=C(CCC(=O)Oc1ccc2c(c1)[C@@]13CCCC[C@H]1[C@@H](C2)N(CC1CCC1)CC3)Oc1ccc2c(c1)[C@@]13CCCC[C@H]1[C@@H](C2)N(CC1CCC1)CC3
Ki (Mu-type opioid receptor [1]): 0.16 nM
Selectivity [2]: 2
Ki [3]: 0.076 nM
EC50 [4]: 4.5 nM
Ki [5]: 9.4 nM
IC50 (Mu-type opioid receptor [6]): 170 nM
Imax (Mu-type opioid receptor [7]): 50%
Emax [8]: 70%
Emax (Mu-type opioid receptor [9]): 50%
Selectivity [10]: 120
EC50 (Mu-type opioid receptor [11]): 7.4 nM
NE [12]: inactive

O=C(CCCCCCC(=O)Oc1ccc2c(c1)[C@@]13CCCC[C@H]1[C@@H](C2)N(CC1CCC1)CC3)Oc1ccc2c(c1)[C@@]13CCCC[C@H]1[C@@H](C2)N(CC1CCC1)CC3
Ki (Mu-type opioid receptor [1]): 0.89 nM
Selectivity [2]: 1
Ki [3]: 0.65 nM
EC50 [4]: 11 nM
Ki [5]: 24 nM
IC50 (Mu-type opioid receptor [6]): 90 nM
Imax (Mu-type opioid receptor [7]): 100%
Emax [8]: 80%
Emax (Mu-type opioid receptor [9]): 60%
Selectivity [10]: 37
EC50 (Mu-type opioid receptor [11]): 10 nM
NE [12]: inactive

O=C(CCCCCCCCC(=O)Oc1ccc2c(c1)[C@@]13CCCC[C@H]1[C@@H](C2)N(CC1CCC1)CC3)Oc1ccc2c(c1)[C@@]13CCCC[C@H]1[C@@H](C2)N(CC1CCC1)CC3
Ki (Mu-type opioid receptor [1]): 0.09 nM
Selectivity [2]: 2
Ki [3]: 0.049 nM
EC50 [4]: 0.85 nM
Ki [5]: 4.2 nM
IC50 (Mu-type opioid receptor [6]): 16 nM
Imax (Mu-type opioid receptor [7]): 60%
Emax [8]: 60%
Emax (Mu-type opioid receptor [9]): 50%
Selectivity [10]: 90
EC50 (Mu-type opioid receptor [11]): 1.3 nM
NE [12]: inactive

c1cc2c(cc1OCCCCCCCCCCOc1ccc3c(c1)[C@@]14CCCC[C@H]1[C@@H](C3)N(CC1CCC1)CC4)[C@@]13CCCC[C@H]1[C@@H](C2)N(CC1CCC1)CC3
Ki (Mu-type opioid receptor [1]): 66 nM
Selectivity [2]: 0.5
Ki [3]: 120 nM
Ki [5]: 2500 nM
Selectivity [10]: 20

O=C(CCCCCCCC(=O)Oc1ccc2c(c1)[C@@]13CCCC[C@H]1[C@@H](C2)N(CC1CCC1)CC3)Oc1ccc2c(c1)[C@@]13CCCC[C@H]1[C@@H](C2)N(CC1CCC1)CC3
Ki (Mu-type opioid receptor [1]): 0.97 nM
Selectivity [2]: 2
Ki [3]: 0.59 nM
EC50 [4]: 15 nM
Ki [5]: 21 nM
IC50 (Mu-type opioid receptor [6]): 360 nM
Imax (Mu-type opioid receptor [7]): 54%
Emax [8]: 80%
Emax (Mu-type opioid receptor [9]): 57%
Selectivity [10]: 35
EC50 (Mu-type opioid receptor [11]): 11 nM
NE [12]: inactive

O=C(/C=C/C(=O)Oc1ccc2c(c1)[C@@]13CCCC[C@H]1[C@@H](C2)N(CC1CCC1)CC3)Oc1ccc2c(c1)[C@@]13CCCC[C@H]1[C@@H](C2)N(CC1CCC1)CC3
Ki (Mu-type opioid receptor [1]): 0.2 nM
Selectivity [2]: 3
Ki [3]: 0.078 nM
IC50 [13]: 2400 nM
EC50 [4]: 2.3 nM
Ki [5]: 9.4 nM
IC50 (Mu-type opioid receptor [6]): 610 nM
Imax (Mu-type opioid receptor [7]): 100%
Emax [8]: 90%
Emax (Mu-type opioid receptor [9]): 50%
Selectivity [10]: 120
EC50 (Mu-type opioid receptor [11]): 2.9 nM

O=C(Oc1ccc2c(c1)[C@@]13CCCC[C@H]1[C@@H](C2)N(CC1CCC1)CC3)c1ccc(C(=O)Oc2ccc3c(c2)[C@@]24CCCC[C@H]2[C@@H](C3)N(CC2CCC2)CC4)cc1
Ki (Mu-type opioid receptor [1]): 4.7 nM
Selectivity [2]: 1
Ki [3]: 4.2 nM
Ki [5]: 400 nM
Selectivity [10]: 100

O=C(CCCCCCCCC(=O)Oc1ccc2c(c1)[C@@]13CCCC[C@H]1[C@@H](C2)N(CC1CC1)CC3)Oc1ccc2c(c1)[C@@]13CCCC[C@H]1[C@@H](C2)N(CC1CC1)CC3
Ki (Mu-type opioid receptor [1]): 0.93 nM
Selectivity [2]: 2
Ki [3]: 0.41 nM
EC50 [4]: 4.9 nM
Ki [5]: 32 nM
IC50 (Mu-type opioid receptor [6]): 90 nM
Imax (Mu-type opioid receptor [7]): 100%
Emax [8]: 90%
Emax (Mu-type opioid receptor [9]): 30%
Selectivity [10]: 80
